Results taken from ChEMBL document CHEMBL1240362, “Intrapulmonary pharmacokinetics of S-013420, a novel bicyclolide antibacterial, in healthy Japanese subjects” (Antimicrob Agents Chemother, 2010).
≈ marks a conversion by molar mass, not a printed value.

How the values were obtained:
[1] = Drug level in epithelial lining fluid of healthy human at […], po administered as single dose after 10 hrs; format: ADME, organism-based; parameters: route oral; details: read-out: Drug uptake
Procedure, shortened: (§1)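 Four healthy male volunteers per BAL time (2-24 h) after one oral 400 mg suspension dose. Single bronchoscopic lavage; first aliquot discarded, next three pooled. Supernatant separated at 400 × g, 5 min, 4°C, and drug assayed by LC/MS/MS. ELF level = CBAL × urea plasma/urea BAL, with urea corrected for blood contamination via RBC ratio. PK parameters are model-independent, based on the mean concentration at each time.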

[2] = Ratio of drug level in epithelial lining fluid to plasma in healthy human at 400 mg, po administered as single dose after 10 hrs
Streptococcus pyogenes = test: Antimicrobial activity against Streptococcus pyogenes; format: functional
[3] = Plasma concentration in healthy human at […], po after 8 hrs; format: ADME, organism-based; parameters: route oral
Procedure, shortened: (§2)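 Healthy nonsmoking Japanese men, 20-45 y, given one oral 400 mg suspension dose. Blood drawn at 0-72 h, spun at 1,600 × g for 10 min at 4°C, plasma kept at −20°C. Drug measured by validated LC/MS/MS, linear 0.005-5 μg/ml. Values are mean ± SD, n = 28. Cmax, Tmax and t1/2,z are model-independent; AUC0-24 by trapezoidal method.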

[4] = Ratio of AUC (0 to 24 hrs) in […] healthy epithelial lining fluid to MIC90 for erythromycin-susceptible Staphylococcus aureus; format: functional
Homo sapiens [5] = test: Toxicity in healthy human assessed as alveolar macrophage count in bronchoalveolar fluid at 400 mg, po administered as single dose after 6 hrs; details: in vivo
[6] = Tmax in epithelial lining fluid of healthy human at 400 mg, po administered as single dose
[7] = Drug level in epithelial lining fluid of healthy human at […], po administered as single dose after 4 hrs; format: ADME, organism-based; parameters: route oral; details: read-out: Drug uptake; procedure, shortened: as §1
[8] = Drug level in epithelial lining fluid of healthy human at […] administered as single dose after 2 hrs; format: ADME, organism-based; parameters: route oral; details: po, read-out: Drug uptake; procedure, shortened: as §1
Homo sapiens [9] = test: Toxicity in healthy human assessed as lymphocytes count in bronchoalveolar fluid at […], po administered as single dose after 24 hrs; format: organism-based, Lung; parameters: route oral; details: in vivo
Procedure, shortened: (§3)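 Healthy Japanese male never-smokers, aged 20 to 45 years with normal BMI, got one open-label oral 400 mg suspension dose. Four subjects per time group had one fiber-optic bronchoscopic BAL at the assigned post-dose time. The first aliquot was discarded and the last three were pooled. BAL fluid was held on ice and spun at 400 × g for 5 min at 4°C. Pellet cells were counted by hemocytometer, with a differential count on a stained cytocentrifuge preparation.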

Homo sapiens [10] = test: Toxicity in healthy human assessed as other cellular fractions in bronchoalveolar fluid at […], po administered as single dose after 6 hrs; format: organism-based, Lung; parameters: route oral; details: in vivo; procedure, shortened: as §3
Homo sapiens [11] = test: Toxicity in healthy human assessed as lymphocytes count in bronchoalveolar fluid at […], po administered as single dose after 12 hrs; format: organism-based, Lung; parameters: route oral; details: in vivo; procedure, shortened: as §3
Homo sapiens [12] = test: Toxicity in healthy human assessed as other cellular fractions in bronchoalveolar fluid at […], po administered as single dose after 12 hrs; format: organism-based, Lung; parameters: route oral; details: in vivo; procedure, shortened: as §3
Haemophilus influenzae = test: Antimicrobial activity against Haemophilus influenzae; format: functional
[13] = Ratio of drug level in alveolar macrophages to plasma in healthy human at 400 mg, po administered as single dose after 2 hrs
Homo sapiens [14] = test: Toxicity in healthy human assessed as lymphocytes count in bronchoalveolar fluid at […], po administered as single dose after 2 hrs; format: organism-based, Lung; parameters: route oral; details: in vivo; procedure, shortened: as §3
[15] = Ratio of drug level in alveolar macrophages to plasma in healthy human at 400 mg, po administered as single dose after 24 hrs
Homo sapiens [16] = test: Toxicity in healthy human assessed as eosinophil count in bronchoalveolar fluid at 400 mg, po administered as single dose after 8 hrs; details: in vivo
[17] = Drug level in alveolar macrophages of healthy human at […], po administered as single dose after 6 hrs; format: ADME, organism-based, Macrophage; parameters: route oral; details: read-out: Drug uptake
Procedure, shortened: (§4)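 One oral 400 mg suspension dose; four volunteers lavaged at each time (2-24 h). Cell pellet from the pooled 2nd-4th aspirates was counted (hemocytometer, stained cytospin differential). Drug in cell suspension measured by HPLC, divided by AM volume assuming 2.42 μl/10^6 cells. Cmax and Tmax are model-independent, based on mean concentrations at each time.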

[18] = Drug level in epithelial lining fluid of healthy human at […], po administered as single dose after 12 hrs; format: ADME, organism-based; parameters: route oral; details: read-out: Drug uptake; procedure, shortened: as §1
[19] = Plasma concentration in healthy human at […], po after 10 hrs; format: ADME, organism-based; parameters: route oral; procedure, shortened: as §2
[20] = Ratio of AUC (0 to 24 hrs) in plasma of healthy human to MIC90 for Streptococcus pneumoniae; format: functional
Homo sapiens [21] = test: Toxicity in healthy human assessed as other cellular fractions in bronchoalveolar fluid at 400 mg, po administered as single dose after 4 hrs; details: in vivo
Homo sapiens [22] = test: Toxicity in healthy human assessed as eosinophil count in bronchoalveolar fluid at 400 mg, po administered as single dose after 6 hrs; details: in vivo
[23] = Ratio of drug level in alveolar macrophages to plasma in healthy human at 400 mg, po administered as single dose after 6 hrs
[24] = Terminal-phase half-life in plasma of healthy human at 400 mg, po administered as single dose; details: read-out: beta t1/2 (converted)
[25] = Drug level in alveolar macrophages of healthy human at […], po administered as single dose after 4 hrs; format: ADME, organism-based, Macrophage; parameters: route oral; details: read-out: Drug uptake; procedure, shortened: as §4
Homo sapiens [26] = test: Toxicity in healthy human assessed as alveolar macrophage count in bronchoalveolar fluid at 400 mg, po administered as single dose after 24 hrs; details: in vivo
[27] = Ratio of AUC (0 to 24 hrs) in […] healthy epithelial lining fluid to MIC90 for Streptococcus pneumoniae; format: functional
[28] = Drug level in alveolar macrophages of healthy human at […], po administered as single dose after 10 hrs; format: ADME, organism-based, Macrophage; parameters: route oral; details: read-out: Drug uptake; procedure, shortened: as §4
[29] = Ratio of drug level in alveolar macrophages to plasma in healthy human at 400 mg, po administered as single dose after 10 hrs
Homo sapiens [30] = test: Toxicity in healthy human assessed as alveolar macrophage count in bronchoalveolar fluid at 400 mg, po administered as single dose after 2 hrs; details: in vivo
Homo sapiens [31] = test: Toxicity in healthy human assessed as other cellular fractions in bronchoalveolar fluid at 400 mg, po administered as single dose after 2 hrs; details: in vivo
Homo sapiens [32] = test: Toxicity in healthy human assessed as alveolar macrophage count in bronchoalveolar fluid at 400 mg, po administered as single dose after 4 hrs; details: in vivo
Homo sapiens [33] = test: Toxicity in healthy human assessed as neutrophil count in bronchoalveolar fluid at […], po administered as single dose after 8 hrs; format: organism-based, Lung; parameters: route oral; details: in vivo; procedure, shortened: as §3

`CC[C@H]1OC(=O)[C@H](C)C(=O)[C@H](C)[C@@H](O[C@@H]2O[C@H](C)C[C@H](N(C)C)[C@H]2O)[C@@]2(C)C[C@@H](C)/C(=N\C(C)=O)[C@H](C)[C@@H](OC/C(=N\OCc3ccc(-n4cccn4)nc3)CO2)[C@]1(C)O` [MODITHROMYCIN] gave a concentration at 10 h [1] of 10000 ng/mL, a Kp at 10 h [2] of 23.2 and an MIC90 (Streptococcus pyogenes) of at most 0.063 µg/mL. It also gave a concentration at 8 h [3] of 441 ng/mL, a RatioAUC/MIC [4] of 849.6 and an Activity (Homo sapiens [5]) of 86.9%. It also gave a Tmax [6] of 2 h, a concentration at 4 h [7] of 13700 ng/mL and a concentration at 2 h [8] of 16700 ng/mL. It also gave an Activity (Homo sapiens [9]) of 10.8%, an Activity (Homo sapiens [10]) of 0.1% and an Activity (Homo sapiens [11]) of 13.3%. For the same compound, the Activity (Homo sapiens [12]) was 0%, the MIC90 (Haemophilus influenzae) was 8 µg/mL (≈ 9.51 µM) and the Kp at 2 h [13] was 93. It also gave an Activity (Homo sapiens [14]) of 15.3%, a Kp at 24 h [15] of 232 and an Activity (Homo sapiens [16]) of 0.3%. For the same compound, the concentration at 6 h [17] was 100000 ng/mL, the concentration at 12 h [18] was 5800 ng/mL and the concentration at 10 h [19] was 429 ng/mL. For the same compound, the RatioAUC/MIC [20] was 83.6, the Activity (Homo sapiens [21]) was 0% and the Activity (Homo sapiens [22]) was 0%. For the same compound, the Kp at 6 h [23] was 183, the half-life [24] was 17.5 h and the concentration at 4 h [25] was 116000 ng/mL. For the same compound, the Activity (Homo sapiens [26]) was 89.3%, the RatioAUC/MIC [27] was 1699.2 and the concentration at 10 h [28] was 108000 ng/mL. The Kp at 10 h [29] was 260, the Activity (Homo sapiens [30]) was 84.8% and the Activity (Homo sapiens [31]) was 0%. The Activity (Homo sapiens [32]) was 87.1% and the Activity (Homo sapiens [33]) was 0.1%.
